Assay results published in ChEMBL document CHEMBL1134952, “Dual NK(1) antagonists--serotonin reuptake inhibitors as potential antidepressants. Part 2: SAR and activity of benzyloxyphenethyl piperazine derivatives” (Bioorg Med Chem Lett, 2002).
Activity calls are given as the source filed them. The rule behind the calls is not given here.

Tests used:
[1] = target: Sodium-dependent serotonin transporter (Rattus norvegicus, UniProt P31652); assay: Binding affinity against Serotonin transporter in rat cerebral cortex using [3H]paroxetine binding assay.; assay type: tissue-based
How it was run: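 Rat cerebral cortex membranes, […] protein, incubated 120 min at 25 °C in 50 mM Tris–HCl pH 7.4 with 2 mM MgCl2 and 0.05 nM radioligand. Nonspecific binding taken as the residual binding with excess imipramine present.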

Substance-P receptor [2] = target: T1, Substance-P receptor (Homo sapiens, UniProt P25103); assay: Binding affinity against human Tachykinin receptor 1 expressed in CHO cells using [3H]-substance P as the radioligand; assay type: cell-based
Gerbillinae = assay: Dose required to decrease by 45% the duration of the foot-tapping, indicating efficacious central blockade of NK1 receptors; assay type: functional
Cavia porcellus [3] = assay: Oral dose required attenuate by 50% the duration of vocalizations in the isolation-induced guinea pig pup by vocalization test; assay type: functional
Cavia porcellus [4] = assay: Oral dose required attenuate by 99% the duration of vocalizations in the isolation-induced guinea pig pup by vocalization test; assay type: functional
Rattus norvegicus = assay: Intraperitoneal dose required to increase extracellular 5-HT levels to 250% in the frontal cortex of freely moving rats by using intracerebral microdialysis.; assay type: functional
Substance-P receptor [5] = target: T1, Substance-P receptor; assay: Binding affinity against human Tachykinin receptor 1 expressed in CHO cells using [3H]-substance P as the radioligand; less than 50% inhibition at 10e-5 M; assay type: cell-based

T1 sequence (P25103 whole entry): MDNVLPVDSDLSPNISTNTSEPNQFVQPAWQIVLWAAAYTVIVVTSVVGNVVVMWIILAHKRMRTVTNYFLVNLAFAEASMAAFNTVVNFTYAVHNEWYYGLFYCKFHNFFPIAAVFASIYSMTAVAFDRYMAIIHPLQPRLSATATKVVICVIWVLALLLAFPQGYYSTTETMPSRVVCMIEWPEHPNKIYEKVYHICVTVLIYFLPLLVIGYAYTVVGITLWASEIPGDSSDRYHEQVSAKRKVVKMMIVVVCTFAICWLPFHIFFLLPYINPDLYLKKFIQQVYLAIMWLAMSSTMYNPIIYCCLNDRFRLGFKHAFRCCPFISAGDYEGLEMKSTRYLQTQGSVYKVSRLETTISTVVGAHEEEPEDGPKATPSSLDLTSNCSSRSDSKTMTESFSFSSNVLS
Chain of Sodium-dependent serotonin transporter (P31652 whole entry): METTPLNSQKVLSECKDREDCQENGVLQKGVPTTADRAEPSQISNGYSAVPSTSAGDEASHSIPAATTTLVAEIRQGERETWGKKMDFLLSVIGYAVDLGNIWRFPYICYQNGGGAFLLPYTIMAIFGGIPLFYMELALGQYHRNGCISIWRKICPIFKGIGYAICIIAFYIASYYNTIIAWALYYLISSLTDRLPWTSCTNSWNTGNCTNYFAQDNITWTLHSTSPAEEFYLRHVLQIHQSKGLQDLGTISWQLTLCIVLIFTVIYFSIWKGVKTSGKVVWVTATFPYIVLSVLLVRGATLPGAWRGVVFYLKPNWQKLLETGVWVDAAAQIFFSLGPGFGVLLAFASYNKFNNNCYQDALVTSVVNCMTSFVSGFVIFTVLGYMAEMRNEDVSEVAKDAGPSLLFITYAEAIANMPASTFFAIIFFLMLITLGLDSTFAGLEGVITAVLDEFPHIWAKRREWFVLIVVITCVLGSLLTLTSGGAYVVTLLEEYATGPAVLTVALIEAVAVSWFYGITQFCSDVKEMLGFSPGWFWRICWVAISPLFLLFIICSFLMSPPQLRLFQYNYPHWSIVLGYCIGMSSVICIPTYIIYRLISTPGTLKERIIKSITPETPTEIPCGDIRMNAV

In the case of `Fc1cc(COCC(c2ccccc2)N2CCNCC2)cc(C(F)(F)F)c1` (configuration not stated), the IC50 [1] is reported as 15.8 nM and the IC50 (Substance-P receptor [2]) is reported as 12.6 nM.
With `Brc1cc(I)cc(COCC(c2ccccc2)N2CCNCC2)c1` (configuration not stated) the IC50 [1] was 25.1 nM and the IC50 (Substance-P receptor [2]) was 1.26 nM.
`FC(F)(F)c1cc(COCC(c2ccc(Cl)c(Cl)c2)N2CCNCC2)cc(C(F)(F)F)c1` (configuration not stated) showed an IC50 [1] of 200 nM and an IC50 (Substance-P receptor [2]) of 5.01 nM.
`Fc1ccc(C(COCc2cc(C(F)(F)F)cc(C(F)(F)F)c2)N2CCNCC2)cc1` (configuration not stated) showed an IC50 [1] of 158 nM and an IC50 (Substance-P receptor [2]) of 100 nM.
`FC(F)(F)c1cc(COCC(c2ccccc2Cl)N2CCNCC2)cc(C(F)(F)F)c1` (configuration not stated) was tested, and the IC50 [1] was 200 nM and the IC50 (Substance-P receptor [2]) was 1.58 nM.
`CC(C)(C)c1cc(COCC(c2ccccc2)N2CCNCC2)cc(C(C)(C)C)c1` (configuration not stated) gave an IC50 [1] of 1000 nM.
`FC(F)(F)c1cc(COCC(c2ccccc2)N2CCNCC2)cc(C(F)(F)F)c1` (configuration not stated) was tested, and the IC50 [1] was 251 nM and the IC50 (Substance-P receptor [2]) was 5.01 nM.
`Brc1cc(Br)cc(COC[C@H](c2ccccc2)N2CCNCC2)c1` was tested, and the Dose (Gerbillinae) was 3.2e-05 M/kg, the Dose (Cavia porcellus [3]) was 1e-05 M/kg and the Dose (Cavia porcellus [4]) was 3.5e-05 M/kg. The IC50 [1] was 10 nM, the IC50 (Substance-P receptor [2]) was 3.16 nM and the Dose (Rattus norvegicus) was 3.2e-05 M/kg.
`CNCCC(Oc1ccc(C(F)(F)F)cc1)c1ccccc1` (configuration not stated) was tested, and the “Log IC50” value (Substance-P receptor [5]) was “inactive”.
`Clc1cc(Cl)cc(COC[C@H](c2ccccc2)N2CCNCC2)c1` showed an IC50 [1] of 2.51 nM and an IC50 (Substance-P receptor [2]) of 3.16 nM.
For `COc1c(Br)cc(Br)cc1COCC(c1ccccc1)N1CCNCC1` (configuration not stated), the IC50 [1] was 6.31 nM and the IC50 (Substance-P receptor [2]) was 7.94 nM.
For `Clc1cc(Cl)cc(COC[C@@H](c2ccccc2)N2CCNCC2)c1`, the IC50 [1] was 12.6 nM and the IC50 (Substance-P receptor [2]) was 25.1 nM.
`Fc1cccc(C(COCc2cc(C(F)(F)F)cc(C(F)(F)F)c2)N2CCNCC2)c1F` (configuration not stated) was tested, and the IC50 [1] was 316 nM and the IC50 (Substance-P receptor [2]) was 3.16 nM.
With `COc1ccc(C(COCc2cc(C(F)(F)F)cc(C(F)(F)F)c2)N2CCNCC2)cc1` (configuration not stated) the IC50 [1] was 100 nM and the IC50 (Substance-P receptor [2]) was 50.1 nM.
Compound `FC(F)(F)c1cc(COCC(c2cccc(Cl)c2)N2CCNCC2)cc(C(F)(F)F)c1` (configuration not stated) has an IC50 [1] of 251 nM and an IC50 (Substance-P receptor [2]) of 1.58 nM.
`Fc1ccccc1C(COCc1cc(C(F)(F)F)cc(C(F)(F)F)c1)N1CCNCC1` (configuration not stated) showed an IC50 [1] of 200 nM and an IC50 (Substance-P receptor [2]) of 5.01 nM.
In the case of `Fc1cc(F)cc(COCC(c2ccccc2)N2CCNCC2)c1` (configuration not stated), the IC50 [1] is reported as 0.794 nM and the IC50 (Substance-P receptor [2]) is reported as 200 nM.
With `Cc1cc(C)cc(COCC(c2ccccc2)N2CCNCC2)c1` (configuration not stated) the IC50 (Substance-P receptor [2]) was 25.1 nM.
With `COc1cccc(C(COCc2cc(C(F)(F)F)cc(C(F)(F)F)c2)N2CCNCC2)c1` (configuration not stated) the IC50 [1] was 200 nM and the IC50 (Substance-P receptor [2]) was 1 nM.
With `COc1ccccc1C(COCc1cc(C(F)(F)F)cc(C(F)(F)F)c1)N1CCNCC1` (configuration not stated) the IC50 [1] was 251 nM and the IC50 (Substance-P receptor [2]) was 6.31 nM.
With `Brc1cc(Br)cc(COC[C@@H](c2ccccc2)N2CCNCC2)c1` the IC50 [1] was 31.6 nM and the IC50 (Substance-P receptor [2]) was 12.6 nM.
`Clc1cccc(COCC(c2ccccc2)N2CCNCC2)c1` (configuration not stated) gave an IC50 [1] of 7.94 nM and an IC50 (Substance-P receptor [2]) of 398 nM.
Compound `CC(C)c1cccc(C(COCc2cc(C(F)(F)F)cc(C(F)(F)F)c2)N2CCNCC2)c1` (configuration not stated) has an IC50 [1] of 316 nM and an IC50 (Substance-P receptor [2]) of 39.8 nM.
